Assay outcomes from PubChem.
MrgX1 agonist = human MrgX1 receptor agonism, primary screen | B-score at 10 µM | MrgX1-HEK293 cells, Fluo-4 calcium fluorescence, agonist mode; stronger effect = higher value | Q96LB2 | hit rate 0.44% among 310,000;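 active = calcium response B-score plate-corrected fluorescence ratio at least 3 library SD, with starting fluorescence B-score inside 5 SD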
Target sequence (Q96LB2 whole entry, looked up): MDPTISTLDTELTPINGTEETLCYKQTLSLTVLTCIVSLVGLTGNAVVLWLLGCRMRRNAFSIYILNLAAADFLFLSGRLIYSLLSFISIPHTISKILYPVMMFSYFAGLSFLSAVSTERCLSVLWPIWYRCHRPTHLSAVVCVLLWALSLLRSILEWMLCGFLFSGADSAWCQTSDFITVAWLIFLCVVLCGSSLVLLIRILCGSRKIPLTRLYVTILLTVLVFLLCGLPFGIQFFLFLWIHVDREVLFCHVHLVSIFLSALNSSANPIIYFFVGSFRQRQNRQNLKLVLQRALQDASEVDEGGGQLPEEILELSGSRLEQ
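Material: HEK293 cells stably expressing human MrgX1 receptor | Quantity: 15,000 cells per well | Times: Cells plated overnight, dye loaded 0.5 h 37 °C, 0.5 h room temperature | Measured by: Kinetic Fluo-4 NW fluorescence of intracellular calcium | Control set: Positive and negative controls per plate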
MrgX1 allo act = allosterically activates human MrgX1 receptor signaling; MrgX1-HEK293, Fluo-4 calcium flux, FDSS; stronger effect = higher value; B-score at 10 µM; hit rate 0.63% among 310,000;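 active = plate-corrected calcium response at least 3 library SD above typical, normal starting fluorescence, not activating the receptor alone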;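 also: compound read alongside a low EC10 to EC30 dose of BAM8-22 agonist; peak minus trough fluorescence over baseline measured at the second addition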
MrgX1 antagonist = human MrgX1 receptor antagonism, primary screen. MRGX1-HEK293 calcium flux, Fluo-4, BAM8-22 antagonism; stronger effect = lower value. B-score at 10 µM. hit rate 1.3% among 310,000. AID 588676;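 active = calcium-response B-score plate-corrected more than 3 library SD below zero, starting fluorescence within 5 deviations, no agonist response on first addition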;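 also: peak minus trough fluorescence over baseline after final BAM8-22 challenge near maximal dose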
RGS4 pot = RGS4 potentiation or activation; HEK293 M3R/inducible RGS4, carbachol calcium flux Fluo4; stronger effect = lower value; AID 463111; B-score at 10 µM; hit rate 0.92% among 310,000;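 active = B-score of the integrated calcium signal more than 4 SD below the library mean, with starting fluorescence not abnormally high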;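 also: negative B-score means reduced calcium response which marks RGS4 activation or potentiation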
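System – HEK293 FlpIn-TREx cells, stable M3R, doxycycline-inducible RGS4 · Reagent – ECmax carbachol challenge · Times – compound preincubation 20 min at room temperature before agonist · Technique – Fluo4 fluorescence kinetic imaging of calcium · Measure – B score of integrated Fluo4 ratio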
RGS4 block = inhibitors of human RGS4; P49798; HEK293 M3R/RGS4 inducible, Fluo-4 calcium flux; stronger effect = higher value; triggered by carbachol at its EC20; B-score at 10 µM; hit rate 0.45% among 310,000;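 active = B-score, a plate-corrected calcium signal, over three deviations above library mean, with baseline fluorescence within five deviations of library mean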;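 also: RGS4 expression induced by doxycycline in cells with stable M3 receptor; B-score is computed from the integrated fluorescence ratio over baseline after carbachol; higher B-score means a larger calcium signal and so more RGS4 inhibition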
Target sequence (P49798 whole entry, looked up): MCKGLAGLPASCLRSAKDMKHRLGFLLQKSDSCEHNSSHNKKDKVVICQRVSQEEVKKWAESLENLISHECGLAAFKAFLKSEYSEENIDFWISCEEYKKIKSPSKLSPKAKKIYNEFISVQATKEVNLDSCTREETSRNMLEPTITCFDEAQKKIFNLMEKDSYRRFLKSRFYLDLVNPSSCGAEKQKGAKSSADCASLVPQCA
MrgX1 PAM conf = confirmation of human MrgX1 receptor positive allosteric modulators | AID 602413 | activation (ratio percentage), % at 10 µM | hit rate 13% among 1,200 | shares compounds with MrgX1 allo act | MrgX1-HEK293, Fluo-4 calcium fluorescence, FDSS;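 active = ratio at least 3 SD above the weak peptide control, stable starting fluorescence, no direct agonism earlier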;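 also: compound followed by low BAM8-22 agonist challenge near EC20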
HEK293 Ca flux = activity in parental HEK293 cells lacking MrgX1; Fluo-4 calcium fluorescence, FDSS; shares compounds with MrgX1 antagonist; fluorescence ratio F(max-min)/F0 at 10 µM; hit rate 2% among 4,000;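 active = duplicate-averaged calcium fluorescence ratio at least three times the standard deviation of buffer wells, a nonspecific response in parental cells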
HEK293 Ca counter = MrgX1 allosteric activator counter-screen hit in parental HEK293 cells | fluorescence ratio F(max-min)/F0 at 10 µM | parental HEK293 calcium flux, Fluo-4 fluorescence ratio; stronger effect = higher value | hit rate 0.4% among 4,000 | AID 624114 | shares compounds with MrgX1 antagonist;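 active = calcium fluorescence ratio, averaged over duplicates, at least 3 SD of the buffer-well ratio, meaning a nonspecific response in receptor-free cells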;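 also: untransfected parental HEK293 lacking MrgX1 used as counterscreen for MrgX1 allosteric activators; fluorescence change taken during the second addition on a kinetic imager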
HEK293 Ca cntr2 = MrgX1 activator counter-screen hit in parental HEK293 cells; shares compounds with MrgX1 antagonist; Fluo-4 calcium fluorescence (FDSS); stronger effect = higher value; fluorescence ratio F(max-min)/F0 at 10 µM; hit rate 8.7% among 4,000; AID 624115;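 active = calcium fluorescence ratio at least three times the spread of buffer wells, meaning a non-specific response in parental cells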
* hit, by the source's call; i = inactive; . = no result shown. Hits are enriched below; roughly 3.5% of the tested compounds scored in any of these assays.

SMILES	MrgX1 agonist	MrgX1 allo act	MrgX1 antagonist	RGS4 pot	RGS4 block	MrgX1 PAM conf	HEK293 Ca flux	HEK293 Ca counter	HEK293 Ca cntr2
Cc1ccccc1NS(=O)(=O)c1ccc(NC(=O)c2ccco2)cc1	i	10.9*	i	i	i	i	i	i	i
CCOc1ccc(CC(=O)Nc2cc(=O)n(C)c(=O)n2C)cc1	i	i	i	i	i	.	.	.	.
CC1CCN(C(=O)c2cc3nc(-c4ccccc4)cc(-c4ccccc4)n3n2)CC1	i	i	i	i	i	.	.	.	.
COc1ccc(-c2cc(C(=O)Nc3c(F)cc(F)cc3Br)no2)cc1	i	8.93*	i	i	i	i	i	i	i
CC(=O)CC(c1ccc([N+](=O)[O-])cc1)c1c(O)c2ccccc2oc1=O (configuration not stated)	i	i	i	i	i	.	.	.	.
Cc1ccc(C(F)(F)F)cc1NC(N)=S	i	7.17*	i	i	i	i	i	i	i
CCc1ccc(/C=N/NC(=O)Cc2cccn2C)cc1	i	26.8*	i	i	i	12.6%*	i	i	i
CN1c2ccccc2Oc2nnc(N3CCN(Cc4ccccc4)CC3)cc21	i	11.9*	i	i	i	i	i	i	i
O=C(C(NS(=O)(=O)c1cccs1)c1ccccc1)N1CCN(c2ccccc2)CC1 (configuration not stated)	i	21.2*	i	i	i	i	i	i	i
Cc1ccc(Nc2nc(N)nc(CN3CCN(Cc4ccc5c(c4)OCO5)CC3)n2)c(C)c1	i	i	i	i	i	.	.	.	.
CCCCCCNCC(=O)N1CCC(Cc2ccccc2)CC1	i	i	i	i	i	.	.	.	.
Cc1ccc(NC(=O)CNCc2cccs2)c(Br)c1	i	i	i	i	i	.	.	.	.
CCOC(=O)Cc1csc(NC(=O)CSc2nc3cccnc3n2CC)n1	i	7.27*	i	i	i	i	i	i	i
COc1ccc(-c2cc3nc4ccccc4n3c(N)c2C#N)cc1	i	i	i	i	i	.	.	.	.
Cc1ccc(-c2noc(N=O)c2NO)cc1	i	i	i	i	i	.	.	.	.
Cc1sc2ncn(C(C)C(=O)OC3CCCCC3)c(=O)c2c1C (configuration not stated)	i	9.19*	i	i	i	i	i	i	i
Cc1cc(C)nc(-n2nc(C)c(Sc3ccc(F)cc3)c2N)n1	i	11.1*	i	i	i	i	i	i	i
COc1ccc(NCC(=O)Nc2ccc(Br)cc2F)c(OC)c1	i	9.21*	i	i	i	i	i	i	i
CN(C)C1(CNC(=O)C2CCC(=O)N(CCc3ccc(Cl)cc3)C2)CCCCC1 (configuration not stated)	i	i	i	i	i	.	.	.	.
CCOC(=O)N1CCN(c2c(N3CCOCC3)c(=O)c2=O)CC1	i	i	i	i	i	.	.	.	.
CCOC(=O)c1cnc(-c2ccccc2)nc1N	i	10.1*	i	i	i	i	i	i	i
CS(=O)(=O)c1ccc2nc(NC(=O)c3ccco3)sc2c1	i	9.02*	i	i	i	i	i	i	i
CCNc1nc(Sc2ccc(C)cc2)cc(C(F)(F)F)n1	i	6.85*	i	i	i	15.0%*	i	i	i
COC(=O)CN1C(=O)C2(C(C#N)=C(N)Oc3n[nH]c(-c4cccs4)c32)c2ccccc21 (configuration not stated)	i	i	i	i	i	.	.	.	.
CCCCCNc1nc(-c2ccccc2)nc(-n2ccnc2)n1	i	7.51*	i	i	i	i	i	i	i
SMILES	MrgX1 agonist	MrgX1 allo act	MrgX1 antagonist	RGS4 pot	RGS4 block	MrgX1 PAM conf	HEK293 Ca flux	HEK293 Ca counter	HEK293 Ca cntr2
COc1ccc(CNC(=O)C2(CC3CC(c4ccccc4)=NO3)CCN(C(=O)C3CCCC3)CC2)cc1 (configuration not stated)	i	i	i	i	i	.	.	.	.
CCC1=NN2C(=N)/C(=C\c3ccc(SCc4ccco4)o3)C(=O)N=C2S1	i	22.1*	i	i	i	i	i	i	57*
S=C(Nc1ccccc1Cl)Nc1ccc(Cl)cc1Cl	i	i	i	i	i	.	.	.	.
Cc1nc2c(C#N)cnn2c2c1CCN2CC1CCCO1 (configuration not stated)	i	7.24*	i	i	i	i	i	i	i
COC(=O)C(CC(=O)c1ccc(Cl)cc1)c1ccc(C(C)C)cc1 (configuration not stated)	i	7.14*	i	i	i	i	i	i	i
Cc1nnc(Sc2c(N)n(C)c(=O)n(C)c2=O)s1	i	11.1*	i	i	i	i	i	i	i
O=C1NC(=S)N/C1=C/c1ccc2c(c1)OCO2	i	i	i	i	i	.	.	.	.
COc1cccc(CC(=O)Nc2ccccc2N2CCCC2)c1	i	9.44*	i	i	i	i	i	i	i
Cc1nnc2ccc(-c3ccc(NS(=O)(=O)c4ccc(F)cc4F)cc3)nn12	i	9.66*	i	i	i	i	i	i	i
O=C1N/C(=N\S(=O)(=O)Cc2ccccc2)S/C1=C/c1cc([N+](=O)[O-])ccc1O	i	i	i	i	i	.	.	.	.
CCN(CC)S(=O)(=O)c1cc(Br)c(C)cc1OC	i	8.64*	i	i	i	i	i	i	i
O=C1CN(C(=O)COC(=O)c2ccccc2NCc2ccco2)c2ccccc2N1	i	i	i	i	i	.	.	.	.
